Results from ChEMBL document CHEMBL5223178, “Macrocyclic Retinoic Acid Receptor-Related Orphan Receptor C2 Inverse Agonists” (ACS Med Chem Lett, 2023).

How the values were obtained:
[1] = molecular target: T1, Nuclear receptor ROR-beta (Homo sapiens, UniProt Q92753); experiment: Inverse agonist activity at 6His-tagged RORB LBD (unknown origin) expressed in Escherichia coli assessed as inhibition of biotinylated SRC1-2 derived CPSSHSSLTERHKILHRLLQEGSPS-NH2 containing LXXLL coactivator peptide incubated for 3 hrs by TR-FRET assay
T1 sequence (Q92753 whole entry): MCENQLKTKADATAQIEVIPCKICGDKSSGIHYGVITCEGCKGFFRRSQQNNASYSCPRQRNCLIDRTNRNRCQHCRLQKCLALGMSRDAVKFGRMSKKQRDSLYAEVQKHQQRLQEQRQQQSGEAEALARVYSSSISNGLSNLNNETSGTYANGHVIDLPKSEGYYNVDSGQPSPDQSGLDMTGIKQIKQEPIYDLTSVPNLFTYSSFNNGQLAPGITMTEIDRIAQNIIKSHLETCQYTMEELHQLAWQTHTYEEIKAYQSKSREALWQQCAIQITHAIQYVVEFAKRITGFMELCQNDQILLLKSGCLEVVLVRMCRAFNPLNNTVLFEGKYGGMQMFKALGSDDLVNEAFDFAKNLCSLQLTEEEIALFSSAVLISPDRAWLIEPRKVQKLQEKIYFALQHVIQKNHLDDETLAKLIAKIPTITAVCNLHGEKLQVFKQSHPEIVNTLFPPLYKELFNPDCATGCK

[2] = Clearance in human liver microsomes; type: ADME, Microsome; settings: read-out: CLH
[3] = system: Homo sapiens; experiment: Ex vivo drug penetration in human abdominal skin applied topically using flow-through diffusion cell assessed as compound concentration in skin epidermis measured upto 24 hrs by LC-MS/MS based in vitro skin penetration assay; type: functional; settings: Abdomen skin
Outline: (§1)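 Ex vivo human skin dosed topically with a 2.75% (w/w) formulation in 30% ethanol, 30% PEG400, 20% diethylene glycol monoethyl ether and 20% glycerin (w/w). Cumulative amount in receptor solution (ng/cm2) was followed over 24 h. At 24 h, excess surface compound was removed, and epidermis and dermis were separated and homogenized to measure concentration (μg/g). Results are means with SEM.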

[4] = system: Homo sapiens; experiment: Ex vivo drug penetration in human abdominal skin applied topically using flow-through diffusion cell assessed as compound flux through skin measured upto 24 hrs by LC-MS/MS based in vitro skin penetration assay; type: functional; settings: Abdomen skin; outline: as §1
[5] = molecular target: Voltage-gated inwardly rectifying potassium channel KCNH2 (Homo sapiens, UniProt Q12809); experiment: Displacement of [3H]-dofetilide from human ERG; type: toxicity
Outline: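 Binding assay measuring displacement of [3H]dofetilide. Values are means of two or more independent assays.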

[6] = Inverse agonist activity at 6His-tagged RORC2 LBD (unknown origin) expressed in Escherichia coli assessed as inhibition of biotinylated SRC1-2 derived CPSSHSSLTERHKILHRLLQEGSPS-NH2 containing LXXLL coactivator peptide incubated for 3 hrs by TR-FRET assay; design: species or system Homo sapiens
Outline: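 TR-FRET cofactor recruitment measuring displacement of SRC1-2 coactivator peptide binding to histidine-tagged RORC2 ligand-binding domain. Values are means of two or more independent assays.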

[7] = molecular target: T2, PXR (NR1I2) (Homo sapiens, UniProt O75469); experiment: Agonist activity at PXR in human HeLa cells assessed as increase in NR activity at 10 uM relative to control; type: cell-based; settings: read-out: Activity
T2 sequence (O75469 whole entry): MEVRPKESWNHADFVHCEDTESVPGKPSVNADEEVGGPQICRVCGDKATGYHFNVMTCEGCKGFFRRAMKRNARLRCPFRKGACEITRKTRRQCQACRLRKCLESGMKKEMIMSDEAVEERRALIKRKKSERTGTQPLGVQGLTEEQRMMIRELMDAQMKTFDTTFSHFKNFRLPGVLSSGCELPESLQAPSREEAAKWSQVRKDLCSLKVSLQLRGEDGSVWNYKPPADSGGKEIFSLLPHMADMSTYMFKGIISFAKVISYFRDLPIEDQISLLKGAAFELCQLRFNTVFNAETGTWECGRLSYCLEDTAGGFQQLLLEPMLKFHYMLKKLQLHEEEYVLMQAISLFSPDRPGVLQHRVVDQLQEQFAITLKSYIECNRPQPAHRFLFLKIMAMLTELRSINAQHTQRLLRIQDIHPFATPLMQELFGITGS
Outline: (§2)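 Multiplexed trans-FACTORIAL profiling: cells transfected with ligand-binding-domain chimeric constructs of 48 nuclear receptors fused to GAL4 DNA. Reporter RNA levels were measured. Compound was tested at 1 and 10 μM. Readout was fold change versus control, with a 20% change as the threshold for antagonist (reduction) or agonist (increase) effect.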

[8] = Inhibition of IL-17A production in human Th17 cells incubated for 6 days […]; type: functional, cell-based; settings: Th17, 144 h
Outline: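 Inhibition of IL-17A production by human primary Th17 cells. Values are means of two or more independent assays.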

[9] = system: HeLa; experiment: Antagonist activity at RORC2 in human HeLa cells assessed as reduction in NR activity at 1 to 10 uM relative to control; type: cell-based; design: scale not given: the % may be the effect or the level left; settings: dose 1-10 µM; outline: as §2
[10] = molecular target: T3, Nuclear receptor ROR-alpha (Homo sapiens, UniProt P35398); experiment: Inverse agonist activity at 6His-tagged RORA LBD (unknown origin) expressed in Escherichia coli assessed as inhibition of biotinylated SRC1-2 derived CPSSHSSLTERHKILHRLLQEGSPS-NH2 containing LXXLL coactivator peptide incubated for 3 hrs by TR-FRET assay
T3 sequence (P35398 whole entry): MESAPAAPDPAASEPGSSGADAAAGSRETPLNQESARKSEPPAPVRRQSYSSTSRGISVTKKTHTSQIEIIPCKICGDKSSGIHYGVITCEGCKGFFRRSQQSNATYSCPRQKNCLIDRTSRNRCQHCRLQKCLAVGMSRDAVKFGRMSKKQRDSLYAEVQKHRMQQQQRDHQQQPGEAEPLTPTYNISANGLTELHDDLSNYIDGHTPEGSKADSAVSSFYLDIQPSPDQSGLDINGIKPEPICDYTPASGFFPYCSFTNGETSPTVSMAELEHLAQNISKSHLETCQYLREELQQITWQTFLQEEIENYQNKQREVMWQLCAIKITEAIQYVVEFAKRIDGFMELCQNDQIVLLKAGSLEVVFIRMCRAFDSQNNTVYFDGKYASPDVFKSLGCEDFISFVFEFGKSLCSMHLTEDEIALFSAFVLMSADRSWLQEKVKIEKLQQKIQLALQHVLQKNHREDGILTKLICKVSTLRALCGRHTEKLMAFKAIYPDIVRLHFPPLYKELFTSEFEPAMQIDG

[11] = system: Homo sapiens; experiment: Ex vivo drug penetration in human abdominal skin applied topically using flow-through diffusion cell assessed as compound concentration in dermis layers measured upto 24 hrs by LC-MS/MS based in vitro skin penetration assay; type: functional, Abdomen skin; outline: as §1
[12] = Passive apparent permeability in MDCKII-LE cells; type: ADME, cell-based, Canis lupus familiaris; settings: dog, MDCK
Outline: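 Passive permeability measured across RRCK (MDCKII-LE) cell monolayers. Values are means of two or more independent assays.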

[13] = Lipophilicity, log D of the compound at pH 7.4 by reverse phase HPLC; type: physicochemical; settings: buffer
Outline: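 LogD at pH 7.4 determined by reverse-phase HPLC. Values are means of two or more independent assays.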

Sequence of Voltage-gated inwardly rectifying potassium channel KCNH2 (Q12809 whole entry): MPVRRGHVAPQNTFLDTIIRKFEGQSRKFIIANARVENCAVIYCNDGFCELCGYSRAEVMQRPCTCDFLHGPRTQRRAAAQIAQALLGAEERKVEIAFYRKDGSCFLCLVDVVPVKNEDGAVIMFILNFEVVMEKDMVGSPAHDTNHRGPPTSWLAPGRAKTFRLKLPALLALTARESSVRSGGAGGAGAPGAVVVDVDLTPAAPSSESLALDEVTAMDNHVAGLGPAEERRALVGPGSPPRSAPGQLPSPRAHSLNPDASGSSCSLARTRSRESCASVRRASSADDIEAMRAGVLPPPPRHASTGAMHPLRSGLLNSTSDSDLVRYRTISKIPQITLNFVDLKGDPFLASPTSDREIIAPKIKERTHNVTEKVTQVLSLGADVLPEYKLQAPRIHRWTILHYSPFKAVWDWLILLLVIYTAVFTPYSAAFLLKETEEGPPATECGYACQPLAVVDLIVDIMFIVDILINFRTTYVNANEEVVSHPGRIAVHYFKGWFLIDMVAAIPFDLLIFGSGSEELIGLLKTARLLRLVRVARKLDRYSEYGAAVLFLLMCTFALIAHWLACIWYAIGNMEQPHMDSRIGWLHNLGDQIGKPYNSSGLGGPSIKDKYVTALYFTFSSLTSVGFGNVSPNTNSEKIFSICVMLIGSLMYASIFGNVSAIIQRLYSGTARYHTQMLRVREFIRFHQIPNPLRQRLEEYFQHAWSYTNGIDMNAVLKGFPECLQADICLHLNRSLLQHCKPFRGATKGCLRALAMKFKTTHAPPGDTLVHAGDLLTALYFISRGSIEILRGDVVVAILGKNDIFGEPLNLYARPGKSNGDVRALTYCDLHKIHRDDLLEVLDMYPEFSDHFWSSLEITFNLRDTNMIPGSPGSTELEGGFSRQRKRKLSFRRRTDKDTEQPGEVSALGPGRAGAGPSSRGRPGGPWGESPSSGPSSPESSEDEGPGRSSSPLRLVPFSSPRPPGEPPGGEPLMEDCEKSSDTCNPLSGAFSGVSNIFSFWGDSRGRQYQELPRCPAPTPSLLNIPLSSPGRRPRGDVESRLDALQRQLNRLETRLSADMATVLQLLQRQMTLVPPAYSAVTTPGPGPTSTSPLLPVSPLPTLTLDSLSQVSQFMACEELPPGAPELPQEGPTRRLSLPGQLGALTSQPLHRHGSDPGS

| Structure (SMILES) | IC50 [1] [µM] | microsomal CLint [2] [µL/min/mg] | IC50 [6] [µM] | activity at 10 µM [7] [%] | IC50 [10] [µM] | Papp [12] [nm/s] | chromatographic logD [13] | Drug uptake [3] [µg/g] | Drug uptake [4] [ng/cm2/h] | Ki [5] [µM] | IC50 [8] [µM] | Activity [9] [%] | Activity [11] [µg/g] |
| --- | --- | --- | --- | --- | --- | --- | --- | --- | --- | --- | --- | --- | --- |
| Cc1c2cc(F)cc1NS(=O)(=O)NCCCCC1CN(CCN1C(=O)CC1CC1)C2 (stereo not drawn) |  | 160 | 0.15 |  |  | 184 | 2.9 |  |  |  | 0.17 |  |  |
| Cc1c2cc(F)cc1NS(=O)(=O)CCCCCC1CN(CCN1C(=O)CC1CC1)C2 (stereo not drawn) |  | 260 | 0.069 |  |  | 124 | 3.2 |  |  |  | 0.055 |  |  |
| O=C(CC1CC1)N1CCN2Cc3cc(F)cc(c3)NS(=O)(=O)CCCCCC1C2 (stereo not drawn) |  | 80 | 2.4 |  |  | 117 | 3.6 |  |  |  | > 10 |  |  |
| Cc1c2cc(F)cc1NS(=O)(=O)CCCCC1CN(CCN1C(=O)CC1CC1)C2 (stereo not drawn) |  | 71 | 0.62 |  |  | 247 | 3.3 |  |  |  | 2.6 |  |  |
| Cc1c2cc(F)cc1NS(=O)(=O)CCCOCC1CN(CCN1C(=O)CC1CC1)C2 (stereo not drawn) |  | 55 | 0.12 |  |  |  | 2.1 |  |  |  | 0.11 |  |  |

Now those with a lower IC50 [6], led by results:

| IC50 [1] [µM] | microsomal CLint [2] [µL/min/mg] | IC50 [6] [µM] | activity at 10 µM [7] [%] | IC50 [10] [µM] | Papp [12] [nm/s] | chromatographic logD [13] | Structure (SMILES) | Drug uptake [3] [µg/g] | Drug uptake [4] [ng/cm2/h] | Ki [5] [µM] | IC50 [8] [µM] | Activity [9] [%] | Activity [11] [µg/g] |
| --- | --- | --- | --- | --- | --- | --- | --- | --- | --- | --- | --- | --- | --- |
|  | 130 | 0.027 |  |  | 220 | 2.9 | Cc1c2cc(C#N)cc1NS(=O)(=O)CCCCC[C@H]1CN(CCN1C(=O)C(C)C)C2 |  |  | 17 | 0.065 |  |  |
|  | > 320 | 0.014 |  |  | 210 | 3.5 | Cc1c2cc(F)cc1NS(=O)(=O)N(C)CCCCC1CN(CCN1C(=O)CC1CC1)C2 (stereo not drawn) |  |  |  | 0.026 |  |  |
|  | 53 | 0.012 |  |  | 45 | 4.7 | Cc1c(CN2CCN(C(=O)CC3CC3)[C@@H](C)C2)cc(F)cc1NS(=O)(=O)c1ccc(F)cc1 |  |  | 1.8 | 0.141 |  |  |
| > 25 | 223 | 0.0093 | > 20 | > 25 | 240 | 3.4 | Cc1c2cccc1NS(=O)(=O)CCCCC[C@H]1CN(CCN1C(=O)C(C)C)C2 | 92.7 | 28.1 | 37 | 0.028 | > 20 | 18.3 |
|  | 239 | 0.0054 |  |  | 65 | 4.5 | Cc1c(CN2CCN(C(=O)C3CCCC3)[C@@H](C)C2)cc(F)cc1NC(=O)c1cccc(C#N)c1 |  |  | 3.6 | 0.016 |  |  |
|  | 205 | 0.0052 |  |  | 190 | 3.8 | Cc1c2cc(F)cc1NS(=O)(=O)CCCCC[C@H]1CN(CCN1C(=O)C(C)C)C2 |  |  | 19 | 0.087 |  |  |
|  | 200 | 0.0024 |  |  | 170 | 4.3 | Cc1c2cc(Cl)cc1NS(=O)(=O)CCCCC[C@H]1CN(CCN1C(=O)C(C)C)C2 |  |  | 11 | 0.0022 |  |  |
|  | 68 | 0.0021 |  |  | 13 | 5.3 | Cc1c(CN2CCN(C(=O)C3CCCC3)[C@@H](C)C2)cc(F)cc1NS(=O)(=O)c1ccc(F)cc1 |  |  | 4 | 0.0065 |  |  |
